In ChEMBL document CHEMBL1145310, “Isothiazolopyrimidines and isoxazolopyrimidines as novel multi-targeted inhibitors of receptor tyrosine kinases” (Bioorg Med Chem Lett, 2006):

What was measured:
[1] = Half life in mouse at 3 mg/kg, iv; assay type: ADME, organism-based; design: dose 3 mg/kg, route intravenous; details: in vivo
Method in brief: (§1)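 Mouse pharmacokinetics: single intravenous dose of 3 mg/kg and single oral dose of 10 mg/kg. Half-life, volume of distribution at steady state, clearance, oral bioavailability and oral AUC were determined.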

[2] = AUC in mouse at 10 mg/kg, po; assay type: ADME, organism-based; design: dose 10 mg/kg, route oral; details: plasma; method in brief: as §1
[3] = Oral bioavailability in mouse at 10 mg/kg, po; details: in vivo
[4] = molecular target: Vascular endothelial growth factor receptor 2 (Homo sapiens, UniProt P35968); assay: Inhibition of KDR
Angiopoietin-1 receptor = Angiopoietin-1 receptor (Homo sapiens, UniProt Q02763); assay: Inhibition of TIE2
Method in brief: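 Kinase enzymatic assays run separately for each target. Each IC50 came from seven inhibitor concentrations, with every assay point determined in duplicate.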

[5] = molecular target: Vascular endothelial growth factor receptor 1 (Homo sapiens, UniProt P17948); assay: Inhibition of FLT1
[6] = molecular target: Vascular endothelial growth factor receptor 3 (Homo sapiens, UniProt P35916); assay: Inhibition of FLT4
[7] = molecular target: Mast/stem cell growth factor receptor Kit (Homo sapiens, UniProt P10721); assay: Inhibition of CKIT
[8] = Volume of distribution in mouse at 3 mg/kg, iv; assay type: ADME, organism-based; design: dose 3 mg/kg, route intravenous; details: in vivo, read-out: Vdss
[9] = Clearance in mouse at 3 mg/kg, iv; assay type: ADME, organism-based; design: dose 3 mg/kg, route intravenous; details: in vivo

Chain of Vascular endothelial growth factor receptor 2 (P35968 whole entry): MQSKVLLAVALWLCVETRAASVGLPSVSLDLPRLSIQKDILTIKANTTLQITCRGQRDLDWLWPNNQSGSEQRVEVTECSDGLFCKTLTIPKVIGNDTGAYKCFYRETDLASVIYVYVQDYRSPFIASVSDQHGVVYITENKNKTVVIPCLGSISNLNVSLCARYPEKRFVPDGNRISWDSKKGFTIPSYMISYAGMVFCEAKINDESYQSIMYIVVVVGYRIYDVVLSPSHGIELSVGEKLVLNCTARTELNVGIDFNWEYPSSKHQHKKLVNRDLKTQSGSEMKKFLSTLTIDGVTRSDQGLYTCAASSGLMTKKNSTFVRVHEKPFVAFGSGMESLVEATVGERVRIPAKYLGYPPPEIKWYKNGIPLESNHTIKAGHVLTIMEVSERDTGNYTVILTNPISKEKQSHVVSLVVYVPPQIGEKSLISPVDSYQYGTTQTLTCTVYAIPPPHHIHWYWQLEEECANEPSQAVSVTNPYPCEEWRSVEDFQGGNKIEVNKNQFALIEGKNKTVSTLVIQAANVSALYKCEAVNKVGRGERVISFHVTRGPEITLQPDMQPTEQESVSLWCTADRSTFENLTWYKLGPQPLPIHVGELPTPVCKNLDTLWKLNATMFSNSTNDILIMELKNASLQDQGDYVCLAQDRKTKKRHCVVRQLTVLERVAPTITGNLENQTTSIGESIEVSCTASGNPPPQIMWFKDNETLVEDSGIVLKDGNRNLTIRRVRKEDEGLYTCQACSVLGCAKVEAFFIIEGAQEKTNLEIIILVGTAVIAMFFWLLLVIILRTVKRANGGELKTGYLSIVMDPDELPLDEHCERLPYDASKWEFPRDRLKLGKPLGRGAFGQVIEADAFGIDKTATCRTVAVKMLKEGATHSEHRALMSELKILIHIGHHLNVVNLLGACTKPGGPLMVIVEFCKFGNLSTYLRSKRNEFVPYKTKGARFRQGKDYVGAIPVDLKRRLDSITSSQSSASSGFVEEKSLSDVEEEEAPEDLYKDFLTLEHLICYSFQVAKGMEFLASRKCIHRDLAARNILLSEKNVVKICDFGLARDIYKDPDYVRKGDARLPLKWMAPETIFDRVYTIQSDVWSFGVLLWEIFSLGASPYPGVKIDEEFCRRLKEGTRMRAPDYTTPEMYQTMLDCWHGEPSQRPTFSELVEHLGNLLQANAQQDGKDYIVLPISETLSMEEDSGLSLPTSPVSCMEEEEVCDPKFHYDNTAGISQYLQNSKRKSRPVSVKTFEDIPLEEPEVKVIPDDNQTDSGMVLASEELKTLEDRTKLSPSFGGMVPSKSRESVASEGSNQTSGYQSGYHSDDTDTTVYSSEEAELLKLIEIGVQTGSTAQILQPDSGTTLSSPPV
Chain of Vascular endothelial growth factor receptor 1 (P17948 whole entry): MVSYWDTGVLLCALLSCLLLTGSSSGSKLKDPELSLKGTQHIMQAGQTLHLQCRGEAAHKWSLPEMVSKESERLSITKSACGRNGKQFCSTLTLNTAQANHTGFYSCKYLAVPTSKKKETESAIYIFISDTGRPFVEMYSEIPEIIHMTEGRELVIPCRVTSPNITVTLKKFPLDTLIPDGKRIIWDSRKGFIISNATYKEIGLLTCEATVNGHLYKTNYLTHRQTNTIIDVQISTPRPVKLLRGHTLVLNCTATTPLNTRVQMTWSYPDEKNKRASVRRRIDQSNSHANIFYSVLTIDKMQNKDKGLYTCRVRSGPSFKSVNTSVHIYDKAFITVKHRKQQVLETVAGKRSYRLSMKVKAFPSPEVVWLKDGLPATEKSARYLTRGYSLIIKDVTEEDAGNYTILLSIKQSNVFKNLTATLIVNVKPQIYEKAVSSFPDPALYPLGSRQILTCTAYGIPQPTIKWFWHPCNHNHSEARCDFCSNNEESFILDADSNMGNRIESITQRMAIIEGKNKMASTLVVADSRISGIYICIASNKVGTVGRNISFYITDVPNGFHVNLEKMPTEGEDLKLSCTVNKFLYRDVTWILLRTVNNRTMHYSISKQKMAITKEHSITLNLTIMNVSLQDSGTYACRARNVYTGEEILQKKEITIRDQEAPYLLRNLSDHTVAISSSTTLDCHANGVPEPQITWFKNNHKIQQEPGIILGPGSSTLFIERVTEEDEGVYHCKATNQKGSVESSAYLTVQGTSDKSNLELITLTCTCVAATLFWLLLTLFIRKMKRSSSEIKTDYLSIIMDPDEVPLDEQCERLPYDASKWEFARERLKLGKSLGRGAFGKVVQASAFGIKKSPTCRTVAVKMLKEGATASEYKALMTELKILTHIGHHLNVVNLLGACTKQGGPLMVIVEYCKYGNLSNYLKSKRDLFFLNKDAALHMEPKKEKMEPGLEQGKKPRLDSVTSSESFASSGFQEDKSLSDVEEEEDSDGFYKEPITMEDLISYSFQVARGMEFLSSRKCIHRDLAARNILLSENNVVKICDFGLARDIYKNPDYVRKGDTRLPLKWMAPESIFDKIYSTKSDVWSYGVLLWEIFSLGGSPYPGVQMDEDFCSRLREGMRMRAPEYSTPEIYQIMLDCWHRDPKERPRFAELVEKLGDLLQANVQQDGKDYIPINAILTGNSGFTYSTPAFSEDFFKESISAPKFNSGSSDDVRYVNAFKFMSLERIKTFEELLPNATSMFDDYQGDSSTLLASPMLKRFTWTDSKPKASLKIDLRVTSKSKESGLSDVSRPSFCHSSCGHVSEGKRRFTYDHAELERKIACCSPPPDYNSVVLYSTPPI
Chain of Mast/stem cell growth factor receptor Kit (P10721 whole entry): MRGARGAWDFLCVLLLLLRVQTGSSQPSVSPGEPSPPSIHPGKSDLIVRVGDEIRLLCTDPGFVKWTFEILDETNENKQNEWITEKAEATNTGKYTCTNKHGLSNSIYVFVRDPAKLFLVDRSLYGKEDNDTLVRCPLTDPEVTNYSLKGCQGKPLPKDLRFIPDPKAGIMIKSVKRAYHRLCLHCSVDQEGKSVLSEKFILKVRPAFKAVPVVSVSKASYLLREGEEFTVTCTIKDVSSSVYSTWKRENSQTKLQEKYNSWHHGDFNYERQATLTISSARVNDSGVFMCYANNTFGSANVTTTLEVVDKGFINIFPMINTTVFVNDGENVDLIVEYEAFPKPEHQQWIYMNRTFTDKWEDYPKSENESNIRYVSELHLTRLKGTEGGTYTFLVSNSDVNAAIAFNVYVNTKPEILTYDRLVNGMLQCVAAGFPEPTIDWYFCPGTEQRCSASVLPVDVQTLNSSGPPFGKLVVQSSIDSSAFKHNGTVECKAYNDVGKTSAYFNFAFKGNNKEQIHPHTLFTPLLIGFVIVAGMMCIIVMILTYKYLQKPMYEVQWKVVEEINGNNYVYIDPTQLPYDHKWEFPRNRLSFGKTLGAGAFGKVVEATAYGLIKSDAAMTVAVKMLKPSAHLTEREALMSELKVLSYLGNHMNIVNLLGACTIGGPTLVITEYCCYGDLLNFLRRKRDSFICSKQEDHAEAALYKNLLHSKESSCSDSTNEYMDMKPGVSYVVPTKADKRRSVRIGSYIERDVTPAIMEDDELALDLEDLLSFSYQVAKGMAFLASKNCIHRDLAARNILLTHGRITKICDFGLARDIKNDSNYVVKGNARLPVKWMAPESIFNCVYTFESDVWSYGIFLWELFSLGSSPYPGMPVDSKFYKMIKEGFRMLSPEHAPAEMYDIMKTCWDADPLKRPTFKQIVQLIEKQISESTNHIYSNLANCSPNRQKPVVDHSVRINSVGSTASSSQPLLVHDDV
Chain of Vascular endothelial growth factor receptor 3 (P35916 whole entry): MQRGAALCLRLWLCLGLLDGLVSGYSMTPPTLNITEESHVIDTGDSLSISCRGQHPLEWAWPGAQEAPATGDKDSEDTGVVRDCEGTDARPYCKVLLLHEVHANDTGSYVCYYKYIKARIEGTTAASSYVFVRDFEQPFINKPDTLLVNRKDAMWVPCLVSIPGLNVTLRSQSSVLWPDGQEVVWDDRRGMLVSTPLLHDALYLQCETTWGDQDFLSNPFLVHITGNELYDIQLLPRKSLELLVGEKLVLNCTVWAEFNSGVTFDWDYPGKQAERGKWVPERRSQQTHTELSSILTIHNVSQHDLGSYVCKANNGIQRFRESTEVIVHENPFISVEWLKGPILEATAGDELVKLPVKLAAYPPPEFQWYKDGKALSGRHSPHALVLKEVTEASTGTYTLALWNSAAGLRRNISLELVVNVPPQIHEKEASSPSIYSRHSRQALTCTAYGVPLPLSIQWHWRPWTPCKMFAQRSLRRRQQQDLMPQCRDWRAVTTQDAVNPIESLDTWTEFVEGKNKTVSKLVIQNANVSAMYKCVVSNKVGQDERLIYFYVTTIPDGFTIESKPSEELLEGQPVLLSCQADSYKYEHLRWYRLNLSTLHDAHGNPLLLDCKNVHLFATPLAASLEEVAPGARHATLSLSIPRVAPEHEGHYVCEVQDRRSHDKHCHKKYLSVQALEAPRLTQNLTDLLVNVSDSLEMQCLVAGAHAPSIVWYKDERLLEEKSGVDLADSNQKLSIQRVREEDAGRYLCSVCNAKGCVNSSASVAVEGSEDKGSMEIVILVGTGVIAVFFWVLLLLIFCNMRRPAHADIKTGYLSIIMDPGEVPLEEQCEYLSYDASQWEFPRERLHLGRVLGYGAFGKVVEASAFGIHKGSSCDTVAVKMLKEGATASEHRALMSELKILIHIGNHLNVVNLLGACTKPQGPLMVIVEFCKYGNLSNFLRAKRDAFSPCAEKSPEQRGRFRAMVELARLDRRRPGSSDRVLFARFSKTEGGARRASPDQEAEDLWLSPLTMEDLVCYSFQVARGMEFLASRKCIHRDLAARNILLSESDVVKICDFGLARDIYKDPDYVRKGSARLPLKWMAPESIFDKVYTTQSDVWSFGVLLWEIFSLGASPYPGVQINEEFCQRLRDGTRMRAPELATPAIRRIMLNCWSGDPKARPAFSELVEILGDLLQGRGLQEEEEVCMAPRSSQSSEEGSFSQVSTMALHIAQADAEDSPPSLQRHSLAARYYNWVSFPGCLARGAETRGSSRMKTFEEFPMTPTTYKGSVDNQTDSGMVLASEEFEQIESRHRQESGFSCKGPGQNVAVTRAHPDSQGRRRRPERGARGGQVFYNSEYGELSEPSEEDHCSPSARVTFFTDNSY

A half-life [1] of 42 min, an AUC [2] of 14 µM·h and a bioavailability [3] of 65% were found for `Cc1cccc(NC(=O)Nc2ccc(-c3csc4ncnc(N)c34)cc2)c1` in this work.
With `Nc1ncnc2onc(-c3ccc(NC(=O)c4ccccc4)cc3)c12` the IC50 [4] was > 50000 nM.
With `Nc1ncnc2snc(-c3ccc(NC(=O)Nc4cccc(C(F)(F)F)c4)cc3)c12` the IC50 (Angiopoietin-1 receptor) was 28 nM, the IC50 [5] was 39 nM and the IC50 [6] was < 3 nM. The IC50 [7] was 18 nM.
In the case of `Cc1cc(C)c2oc(Nc3ccc(-c4noc5ncnc(N)c45)cc3)nc2c1`, the IC50 [4] is reported as > 50000 nM.
An IC50 (Angiopoietin-1 receptor) of 22 nM, an IC50 [5] of 75 nM and an IC50 [6] of 23 nM were found for `Nc1ncnc2snc(-c3ccc(NC(=O)Nc4cc(C(F)(F)F)ccc4F)cc3)c12` in this work. It also gave an IC50 [7] of 28 nM.
An IC50 (Angiopoietin-1 receptor) of 19 nM, a half-life [1] of 12 min and a Vd [8] of 1.19 L/kg were found for `Cc1ccc(F)c(NC(=O)Nc2ccc(-c3nsc4ncnc(N)c34)cc2)c1` in this work. It also gave a clearance [9] of 75 mL/min/kg, an AUC [2] of 2.7 µM·h and a bioavailability [3] of 48%.
With `Nc1ncnc2snc(-c3ccc([N+](=O)[O-])cc3)c12` the IC50 [4] was > 50000 nM.
An IC50 (Angiopoietin-1 receptor) of 415 nM, an IC50 [5] of 79 nM and an IC50 [6] of 4 nM were found for `Cc1cccc(NC(=O)Nc2ccc(-c3nsc4ncnc(N)c34)cc2)c1` in this work. The IC50 [7] was 11 nM, the half-life [1] was 36 min and the Vd [8] was 1.36 L/kg. The clearance [9] was 26.7 mL/min/kg, the AUC [2] was 9.1 µM·h and the bioavailability [3] was 56%.
